# Measured values reported in PubChem BioAssay.
# The source made the active and inactive calls.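 How the source made its calls, unless noted: active means viability at or below 10% of carrier control in both of two separate runs; inconclusive means viability at or below 10% in only one of the two runs; inactive means the rest.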
# What was measured:
# [1] = Her2 expression decrease, cell viability multiplex – SKBR3 breast tumor cells, AlphaScreen, ATP viability, primary screen (AID 461;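 active means Her2 level under about 52% in both replicate screens, with viability over 70% of control, limit read from the data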;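 on Her2 level: lower value means less Her2 protein in the cells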;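 on viability: percent of carrier control wells set as 100% viability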); settings: SKBR3 Her2 protein level, 18-24 h, measured here: SKBR3 viability, ATP luminescence, at 10 µM
# [2] = target: Receptor tyrosine-protein kinase erbB-2 (Homo sapiens) (UniProt P04626); experiment: as above; settings: 18-24 h, at 10 µM, stronger effect = lower value
# Sequence of Receptor tyrosine-protein kinase erbB-2 (Homo sapiens) (P04626 whole entry, looked up): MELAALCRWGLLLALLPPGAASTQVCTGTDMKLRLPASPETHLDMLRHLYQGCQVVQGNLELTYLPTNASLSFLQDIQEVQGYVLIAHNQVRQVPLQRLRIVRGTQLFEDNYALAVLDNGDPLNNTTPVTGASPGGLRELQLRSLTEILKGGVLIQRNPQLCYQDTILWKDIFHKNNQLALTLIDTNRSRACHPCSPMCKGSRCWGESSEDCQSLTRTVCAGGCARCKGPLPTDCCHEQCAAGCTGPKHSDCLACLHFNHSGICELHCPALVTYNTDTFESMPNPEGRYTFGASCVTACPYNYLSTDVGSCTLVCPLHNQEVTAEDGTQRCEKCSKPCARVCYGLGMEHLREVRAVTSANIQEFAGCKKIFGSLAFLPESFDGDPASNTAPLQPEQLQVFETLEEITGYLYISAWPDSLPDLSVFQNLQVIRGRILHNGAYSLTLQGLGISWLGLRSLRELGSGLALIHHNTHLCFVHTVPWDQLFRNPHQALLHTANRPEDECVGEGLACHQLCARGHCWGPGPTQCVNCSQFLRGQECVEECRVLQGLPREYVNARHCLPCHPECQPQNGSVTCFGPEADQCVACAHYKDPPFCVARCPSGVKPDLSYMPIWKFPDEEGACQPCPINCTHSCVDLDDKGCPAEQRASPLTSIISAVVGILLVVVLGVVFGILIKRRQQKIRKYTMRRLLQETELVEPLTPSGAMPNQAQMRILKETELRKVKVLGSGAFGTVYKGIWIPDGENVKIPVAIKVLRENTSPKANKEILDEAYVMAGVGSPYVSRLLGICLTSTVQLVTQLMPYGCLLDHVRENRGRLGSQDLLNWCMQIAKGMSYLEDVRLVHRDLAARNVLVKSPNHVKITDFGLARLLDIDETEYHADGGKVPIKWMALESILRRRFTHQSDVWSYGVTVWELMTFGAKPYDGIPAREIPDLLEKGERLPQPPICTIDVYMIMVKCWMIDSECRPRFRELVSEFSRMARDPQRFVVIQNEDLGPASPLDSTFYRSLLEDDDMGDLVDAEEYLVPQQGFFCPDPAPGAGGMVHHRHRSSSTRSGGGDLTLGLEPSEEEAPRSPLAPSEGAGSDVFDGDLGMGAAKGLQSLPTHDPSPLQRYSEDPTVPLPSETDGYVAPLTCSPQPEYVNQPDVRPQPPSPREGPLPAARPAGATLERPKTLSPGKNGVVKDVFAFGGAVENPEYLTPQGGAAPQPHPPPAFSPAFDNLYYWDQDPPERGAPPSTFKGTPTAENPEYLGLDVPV
# [3] = reduced viability of SK-BR-3 breast cancer cells – cell-based, 24 h, human, pilot screen (AID 572); settings: SK-BR-3 viability, CellTiter-Glo luminescence, at 10 µM, stronger effect = lower value;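 further: compound exposure lasted between 18 and 24 h rather than exactly 24 h; 100% = carrier-treated control wells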
# [4] = HUVEC growth inhibition – cell-based, human, primary screen (AID 575;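 active means viability at or below 30% in both replicate assays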;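 further: 100% = median of untreated cell wells with 0.1% DMSO on each plate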); settings: HUVEC proliferation, CellTiter-Glo luminescence, 72 h; at 10 µM; stronger effect = lower value
# Summary of the method: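 Timing: 72 h treatment at 37 °C; material: HUVEC primary cells; technique: CellTiter-Glo luminescence measuring cellular ATP; controls: vehicle and MePR control wells; measure: percent of median DMSO-control luminescence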
# [5] = H69AR cell proliferation blockers – human, duplicate replicates, primary screen (AID 580;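 active means viability at or under a set limit in both replicates, limit being median viability minus 3 SD, cut at about 48% in these data, passing the limit was not always enough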;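 further: 100% = mean luminescence of untreated wells and 0% = no signal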); settings: H69AR lung tumor cells viability, ATP luminescence, 72 h; at 10 µM; stronger effect = lower value
# [6] = MRP1 drug-resistance reversers in H69AR cells – cell-based, doxorubicin co-treatment, pilot screen (AID 601;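 active means viability loss from added drug above about 55%, and viability with drug at most 40%, in both replicates, limit read from the data, passing the limit was not always enough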); settings: CellTiter-Glo, 72 h, at 10 µM; for differential viability (reversal): stronger effect = higher value
# [7] = yeast transport mutant growth inhibition pilot in 384-well plates, post-Golgi transport modulator project (AID 636; in the data active means inhibition above about 31%); settings: absorbance 615 nm, about 18 h, stronger effect = higher value
# [8] = growth suppression of yeast trafficking mutant, preliminary HTS, modulators of trafficking downstream of Golgi apparatus project, 1536-format plate, OD 615 nm (AID 637; in the data active means inhibition above about 30%); settings: yeast transport mutant growth, absorbance 615 nm, 18 h; stronger effect = higher value
# [9] = H69AR cells + 2 uM doxorubicin, measured here: viability with 2 uM doxorubicin, stronger effect = lower value
# [10] = H69AR cells, compound alone cytotoxicity
SMILES,viability [1],Her2 level [2],viability [3],viability [4],viability [5],differential viability (reversal) ([6]; H69AR cells + 2 uM doxorubicin),"viability [6, 9]","viability [6, 10]",inhibition [7],inhibition [8]
c1cncc(-c2nc3c4ccccc4nc(N4CCC(N5CCCCC5)CC4)n3n2)c1,93.5%,79.5% (inactive),93.5% (inactive),80.1% (inactive),84.1% (inactive),2.83% (inactive),81.2%,84.1%,-9.73% (inactive),-0.48% (inactive)
CN(CC(=O)N1CCN(C2CCCCC2)CC1)S(=O)(=O)c1cccc2nsnc12,88%,83% (inactive),88% (inactive),107% (inactive),97.2% (inactive),5.6% (inactive),91.5%,97.2%,-4.53% (inactive),6.23% (inactive)
CCc1ccc(NS(=O)(=O)c2ccc3[nH]cc(C(=O)N4CCCCC4)c(=O)c3c2)cc1,124%,92% (inactive),124% (inactive),102% (inactive),89.6% (inactive),5.6% (inactive),84%,89.6%,-5.66% (inactive),-0.81% (inactive)
CCC(=O)N/C(N)=N/c1nc(C)c2cc(OC)ccc2n1,131%,67.5% (inactive),131% (inactive),59.5% (inactive),80.7% (inactive),-8.64% (inactive),89.3%,80.7%,-0.13% (inactive),-5.74% (inactive)
O=C(COc1ccc(S(=O)(=O)N2CCCC2)cc1Cl)NC1CC1,126%,108% (inactive),126% (inactive),112% (inactive),101% (inactive),7.76% (inactive),93.2%,101%,-5.68% (inactive),3.67% (inactive)
Cc1cnc(C(=O)Nc2ccc(N3CCN(C(=O)OC(C)(C)C)CC3)cc2)cn1,109%,106% (inactive),109% (inactive),100% (inactive),115% (inactive),15.1% (inactive),99.9%,115%,-5.84% (inactive),-6.51% (inactive)
COc1ccc(CNC(=O)C(c2ccco2)N(Cc2cccs2)C(=O)Cc2cccs2)cc1 (stereo not given),96.5%,86.5% (inactive),96.5% (inactive),67.5% (inactive),72.5% (inactive),8.17% (inactive),64.3%,72.5%,-1.95% (inactive),-4.29% (inactive)
COCCCn1c(SCC(=O)N2CCc3ccccc32)nnc1-c1ccoc1C,108%,80% (inactive),108% (inactive),93.8% (inactive),98.4% (inactive),2.4% (inactive),96%,98.4%,-4.67% (inactive),0.65% (inactive)
